OX1R antag-1: antagonists of human orexin 1 receptor (OX1R) | O43613 | OX1R-expressing cells, FRET antagonist read-out | inhibition, % at 6.6 µM | 330,000 compounds, 1.8% hits; in the data active means inhibition mostly above about 38%, no sharp cut-off; inactive means mostly below about 40%;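 further: 0% = agonist challenge alone and 100% = reference antagonist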
Target sequence (O43613 whole entry, looked up): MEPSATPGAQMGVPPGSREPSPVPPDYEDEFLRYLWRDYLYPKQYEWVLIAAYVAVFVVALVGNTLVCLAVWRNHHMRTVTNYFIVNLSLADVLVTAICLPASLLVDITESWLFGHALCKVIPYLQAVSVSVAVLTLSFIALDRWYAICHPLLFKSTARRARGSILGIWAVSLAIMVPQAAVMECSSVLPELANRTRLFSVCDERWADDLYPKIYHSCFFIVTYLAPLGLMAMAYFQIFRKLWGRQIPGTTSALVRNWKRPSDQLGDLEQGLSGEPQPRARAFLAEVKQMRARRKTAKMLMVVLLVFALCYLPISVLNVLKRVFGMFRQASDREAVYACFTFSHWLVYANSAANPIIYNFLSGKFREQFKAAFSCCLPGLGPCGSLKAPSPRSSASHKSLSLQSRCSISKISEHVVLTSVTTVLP
CHO-K1 Ca PAM: nonselective activator or artifact in parental CHO-K1 calcium assay; ATP EC20, Fluo-8 calcium fluorescence; 0% at ATP EC20, 100% at ATP max; activation, % at 3 µM; 360,000 compounds, 0.02% hits; AID 602247;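 active means activation above the run cutoff, the mean activation of all test compounds plus 3 SD, cut at about 40% in these data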;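 further: peak over basal fluorescence ratio in a 140 s read after ATP addition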
OX1R antag-2: antagonists of human orexin 1 receptor | CHO/OX1R cells, Fluo-8 calcium fluorescence, orexin A | inhibition, % at 5 µM | 330,000 compounds, 0.43% hits | AID 434989;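 active means inhibition above its plate's threshold, mean inhibition of all tested compounds on the plate plus 3 SD, cut at about 37% in these data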;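 further: 0% = orexin A challenge wells and 100% = SB-334867-A antagonist wells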
CHO-K1 Ca ag: counter-screen for M1 agonists: effect in parental CHO-K1 cells; 360,000 compounds, 0.48% hits; activation, % at 3 µM; Fluo-8 calcium fluorescence; scaled to maximal ATP response, vehicle zero; AID 602248; in the data active means activation above about 15%;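 further: untransfected CHO-K1 host cells lacking M1 receptor as counterscreen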
CHO-K1 Ca antag: M1 antagonist counterscreen hit in parental CHO-K1 cells; ATP-induced calcium, Fluo-8 fluorescence; 360,000 compounds, 0.6% hits; inhibition, % at 3 µM;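 active means inhibition above a per-plate cutoff, the plate's mean sample inhibition plus 3 SD, cut at about 24% in these data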;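 further: 0% = DMSO plus EC80 ATP and 100% = DMSO alone without ATP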
CHO parental Ca: counter-screen: ATP calcium response change in parental CHO cells; parental CHO-K1, ATP-induced calcium, Fluo-8 fluorescence; 330,000 compounds, 0.63% hits; inhibition, % at 5.6 µM; AID 463079;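 active means inhibition above that plate's mean sample inhibition plus 3 SD, cut at about 26% in these data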;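 further: 0% = ATP-challenged DMSO wells and 100% = DMSO wells without ATP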
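Test system: parental CHO cells; detection: calcium-sensitive Fluo-8 fluorescence; evaluation: percent inhibition of calcium signal; also added: ATP as calcium-mobilizing challenge; repeats: one well per compound; control set: ATP-challenged DMSO wells low, unchallenged DMSO wells high; compound: single nominal dose of 5.6 µM per compound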
OX1R Ca confirm: confirmation of human orexin 1 receptor antagonists | 1,100 compounds, 38% hits | CHO/OX1R cells, orexin A calcium Fluo-8 fluorescence | inhibition, % at 5 µM | shares compounds with OX1R antag-2; in the data active means inhibition above about 29%;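 further: 0% = agonist challenge alone and 100% = reference antagonist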
CHO Ca triplic: counter-screen: parental CHO calcium response change, triplicate | shares compounds with OX1R antag-2 | parental CHO-K1, ATP-induced calcium, Fluo-8 fluorescence | inhibition, % at 5.6 µM | 1,100 compounds, 9.3% hits;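 active means inhibition above a per-plate limit, the mean inhibition of that plate's test compounds plus 3 SD, cut at about 25% in these data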;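 further: 0% = ATP challenge with DMSO and 100% = DMSO without ATP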
Active calls of the source: *. Shown are actives, neighbours in structure and some others; about 2.9% of the full set was active somewhere.

Screening O=C(COC(=O)c1cc(S(=O)(=O)Nc2ccccc2Cl)ccc1O)Nc1nc2ccccc2s1 returned CHO-K1 Ca PAM 18.7, CHO-K1 Ca ag 7.2 and CHO-K1 Ca antag -5.2.
`CC(C)C[C@H](NC(=O)c1nc[nH]c1C(=O)NCCCCCNC(=O)OC(C)(C)C)C(=O)OCc1ccccc1` gave OX1R antag-1 17.6, CHO-K1 Ca PAM 6.9, OX1R antag-2 -3.5, CHO-K1 Ca ag 0.9, CHO-K1 Ca antag -15.0 and CHO parental Ca 11.3.
`O=C(NNC(=O)C(O)(c1ccccc1)c1ccccc1)C1CC1` gave OX1R antag-1 24.3, CHO-K1 Ca PAM 9.4, OX1R antag-2 -16.9, CHO-K1 Ca ag 0.6, CHO-K1 Ca antag -5.2 and CHO parental Ca -13.6.
CC(C)C(NS(=O)(=O)c1cccc2nsnc12)C(=O)NCc1ccco1 (stereo not drawn) was read as OX1R antag-1 31.5, CHO-K1 Ca PAM 4.3, OX1R antag-2 -34.0, CHO-K1 Ca ag -0.2, CHO-K1 Ca antag -8.9 and CHO parental Ca 8.7.
For CCCNC(=O)C1(C)CCN(C(=O)c2c(F)ccc(C)c2F)C1 (stereo not drawn) the results were CHO-K1 Ca PAM 4.8, CHO-K1 Ca ag 0.2 and CHO-K1 Ca antag -0.3.
`O=C(O)Cc1ccc(S(=O)(=O)N2CCCC2)s1` gave OX1R antag-1 5.1, CHO-K1 Ca PAM -12.5, OX1R antag-2 3.6, CHO-K1 Ca ag -0.2, CHO-K1 Ca antag 4.0 and CHO parental Ca -5.1.
`Cc1ccc(O)c(NC(=O)c2noc3c2CCc2ccccc2-3)c1` gave OX1R antag-1 66.6, CHO-K1 Ca PAM -2.7, OX1R antag-2 30.7, CHO-K1 Ca ag 0.2, CHO-K1 Ca antag 1.5, CHO parental Ca -15.2, OX1R Ca confirm 20.6 and CHO Ca triplic 3.7.
Screening COC(=O)[C@H](Cc1c[nH]c2ccccc12)NC(=O)CCCc1c[nH]c2ccccc12 returned OX1R antag-1 39.9, CHO-K1 Ca PAM 11.7, OX1R antag-2 47.0, CHO-K1 Ca ag 16.1*, CHO-K1 Ca antag 2.8, CHO parental Ca 22.7, OX1R Ca confirm 63.9* and CHO Ca triplic 14.7.
Screening CC[N+]1(CC)CC2CCC(C)(C1)C2(C)C (stereo not drawn) returned OX1R antag-1 9.2, CHO-K1 Ca PAM -2.3, OX1R antag-2 -10.9, CHO-K1 Ca ag -0.2, CHO-K1 Ca antag -5.5 and CHO parental Ca 20.1.
For C=CCSc1nnc(-c2cc3c(s2)-c2ccccc2CC3)o1 the results were OX1R antag-1 55.4, CHO-K1 Ca PAM 13.1, OX1R antag-2 33.5, CHO-K1 Ca ag 2.2, CHO-K1 Ca antag -1.9, CHO parental Ca 0.0, OX1R Ca confirm -1.0 and CHO Ca triplic -6.3.
`N#Cc1c(NC(=O)c2ccco2)sc2c1CCC2` gave OX1R antag-1 18.2, CHO-K1 Ca PAM -10.4, OX1R antag-2 -4.3, CHO-K1 Ca ag 0.2, CHO-K1 Ca antag 3.0 and CHO parental Ca 9.6.
COc1cc(C2NC(=O)NC3=C2C(=O)OC3)cc(OC)c1OC (stereo not drawn) was read as OX1R antag-1 2.0, CHO-K1 Ca PAM -2.6, OX1R antag-2 0.6, CHO-K1 Ca ag -0.4, CHO-K1 Ca antag -7.6 and CHO parental Ca 5.7.
Cc1cc(OCC(=O)Nc2cccc(S(=O)(=O)N3CCCCC3)c2)ccc1Cl was read as OX1R antag-1 6.1, CHO-K1 Ca PAM -15.3, OX1R antag-2 36.1, CHO-K1 Ca ag 9.3, CHO-K1 Ca antag 3.4, CHO parental Ca 3.5, OX1R Ca confirm 16.0 and CHO Ca triplic 14.1.
`O=C(CCc1ccncc1)NC1CCCc2c1cnn2-c1cc(F)cc(F)c1` (stereo not drawn) gave OX1R antag-1 16.2, CHO-K1 Ca PAM 24.8, OX1R antag-2 45.9*, CHO-K1 Ca ag -0.5, CHO-K1 Ca antag 11.6, CHO parental Ca -13.9, OX1R Ca confirm 0.6 and CHO Ca triplic -12.1.
COC(=O)C1CCCCN1C(=O)c1cc(COc2cccc3cccnc23)on1 (stereo not drawn) was read as OX1R antag-1 15.0, CHO-K1 Ca PAM 4.7, OX1R antag-2 -10.3, CHO-K1 Ca ag 1.7, CHO-K1 Ca antag 8.8 and CHO parental Ca -2.9.
For COc1ccc2[nH]c(C(=O)O)c(CCN3C(=O)c4cccc([N+](=O)[O-])c4C3=O)c2c1 the results were OX1R antag-1 15.6, CHO-K1 Ca PAM 19.6, OX1R antag-2 103.1*, CHO-K1 Ca ag 0.5, CHO-K1 Ca antag -6.3, CHO parental Ca 9.1, OX1R Ca confirm -5.9 and CHO Ca triplic -1.0.
For CCCCn1c(=O)[nH]c2nc3cc(N)ccc3nc2c1=O the results were OX1R antag-1 38.8, CHO-K1 Ca PAM -7.5, OX1R antag-2 60.6*, CHO-K1 Ca ag 24.4*, CHO-K1 Ca antag 20.5, CHO parental Ca 36.1, OX1R Ca confirm 34.7* and CHO Ca triplic 28.6*.
COc1ccc(C(=O)/C(C#N)=N/Nc2ccc([N+](=O)[O-])cc2)cc1 was read as OX1R antag-1 56.0, CHO-K1 Ca PAM 3.4, OX1R antag-2 30.5, CHO-K1 Ca ag 2.8, CHO-K1 Ca antag -17.6, CHO parental Ca 23.3, OX1R Ca confirm 17.2 and CHO Ca triplic 55.1*.
Screening COc1ccc(NS(=O)(=O)c2ccc(NC(=S)NC(=O)C(C)C)cc2)cc1 returned OX1R antag-1 30.9, CHO-K1 Ca PAM 14.0, OX1R antag-2 31.4, CHO-K1 Ca ag 7.9, CHO-K1 Ca antag -1.3, CHO parental Ca 17.6, OX1R Ca confirm 32.3* and CHO Ca triplic 13.3.
For COc1ccc2nc(NC(=O)C3CC(=O)N(c4ccccc4)C3)sc2c1 (stereo not drawn) the results were OX1R antag-1 7.0, CHO-K1 Ca PAM 27.4, OX1R antag-2 -7.0, CHO-K1 Ca ag 2.9, CHO-K1 Ca antag -14.6 and CHO parental Ca 1.8.
Screening O=C(O)c1ccc(N2C(=O)CC(SC(=NCc3ccc4c(c3)OCO4)Nc3ccc(F)cc3)C2=O)cc1 (stereo not drawn) returned OX1R antag-1 27.8, CHO-K1 Ca PAM 20.0, OX1R antag-2 32.2, CHO-K1 Ca ag -0.6, CHO-K1 Ca antag -0.8, CHO parental Ca 6.3, OX1R Ca confirm 30.9* and CHO Ca triplic -2.7.
O=C(C[C@@H]1C/C=C\C[C@H](Cc2ccc(F)cc2)C(=O)OC[C@H]2CCCN2C1=O)NCCO was read as OX1R antag-1 -0.5, CHO-K1 Ca PAM 14.3, OX1R antag-2 -15.9, CHO-K1 Ca ag 0.2, CHO-K1 Ca antag -18.8 and CHO parental Ca -5.8.

Assay outcomes (PubChem BioAssay)
